Here are results for 5 molecules from ChEMBL document CHEMBL3627680, “An unprecedented dual antagonist and agonist of human Transglutaminase 2” (Bioorg Med Chem Lett, 2015).

The term Ki denotes the dissociation constant of the complex between target and ligand, obtained from inhibition or displacement.

Test [1] deals with T1, Protein-glutamine gamma-glutamyltransferase (Homo sapiens, UniProt P21980). In words: Competitive inhibition of recombinant human TG2 V224 mutant deamidation activity using Cbz-Gln-Gly as substrate preincubated for 30 mins followed by substrate addition by Lineweaver-Burk plot analysis in presence of 5 mM Ca2+. The method in brief: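 Deamidation of Cbz-Gln-Gly by the V224 allele of human TG2 (0.5 μM) was read by a GDH-coupled assay at 5 mM Ca2+. Michaelis-Menten data were collected at several inhibitor levels, and Ki was derived from Lineweaver-Burk analysis.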

The test system of test [2] is Protein-glutamine gamma-glutamyltransferase (Homo sapiens), P21980 [UNDEFINED MUTATION]. As to the kind of experiment: Effect on open state of recombinant human TG2 V224 mutant at 500 uM after 1 hr by native PAGE analysis in presence of 1 mM MgCl2.
The test system is the same in test [3]. In words: Effect on closed state of recombinant human TG2 V224 mutant at 500 uM after 1 hr by native PAGE analysis in presence of 1 mM MgCl2.
Test [4] concerns the target T2, Protein-glutamine gamma-glutamyltransferase (Homo sapiens) (UniProt P21980).
T2 sequence (whole entry): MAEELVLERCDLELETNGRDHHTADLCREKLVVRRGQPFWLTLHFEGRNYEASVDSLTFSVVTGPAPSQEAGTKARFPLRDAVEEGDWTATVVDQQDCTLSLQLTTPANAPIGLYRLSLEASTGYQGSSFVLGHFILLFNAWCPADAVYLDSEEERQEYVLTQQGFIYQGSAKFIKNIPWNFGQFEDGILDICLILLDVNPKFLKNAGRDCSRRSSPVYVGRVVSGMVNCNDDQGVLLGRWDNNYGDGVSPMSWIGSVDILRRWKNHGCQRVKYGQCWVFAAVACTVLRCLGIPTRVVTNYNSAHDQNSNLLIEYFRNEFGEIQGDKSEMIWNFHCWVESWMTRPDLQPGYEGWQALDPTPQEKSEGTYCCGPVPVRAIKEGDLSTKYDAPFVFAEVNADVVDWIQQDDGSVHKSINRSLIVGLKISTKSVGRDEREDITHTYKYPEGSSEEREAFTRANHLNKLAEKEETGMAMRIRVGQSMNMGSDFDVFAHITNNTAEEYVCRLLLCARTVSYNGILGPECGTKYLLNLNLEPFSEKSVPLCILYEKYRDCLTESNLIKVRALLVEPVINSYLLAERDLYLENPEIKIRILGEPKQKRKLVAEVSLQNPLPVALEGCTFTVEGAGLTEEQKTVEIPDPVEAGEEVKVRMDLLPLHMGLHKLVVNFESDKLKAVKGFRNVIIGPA
As to the kind of experiment: Activation of extracellular TG2 transamidating activity in human WI38 cells assessed as incorporation of 5-BP into fibronectin at 1 uM preincubated for 30 mins followed by 5-BP addition measured after 3 hrs by DAPI staining-based confocal fluorescence microscopic analysis. In kind it is cell-based. The conditions noted are these: WI-38. The gist of the method:
(§1)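 WI-38 fibroblasts grown to confluence, pre-incubated 30 min with vehicle (1% DMSO) or compound, then incubated with 200 μM 5-(biotinamido)-pentylamine for 3 h. Cells fixed and stained to image 5-BP incorporation into extracellular matrix proteins as a measure of TG2 transamidation. Five images sampled per well.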

Test [5] deals with T2, Protein-glutamine gamma-glutamyltransferase (Homo sapiens). In words: Activation of extracellular TG2 transamidating activity in human WI38 cells assessed as incorporation of 5-BP into fibronectin at 10 uM preincubated for 30 mins followed by 5-BP addition measured after 3 hrs by DAPI staining-based confocal fluorescence microscopic analysis. Type of test: cell-based. The conditions noted are these: WI-38. The method in brief:
as §1

The target in test [6] is T1, Protein-glutamine gamma-glutamyltransferase. As to the kind of experiment: Non-competitive inhibition of recombinant human TG2 V224 mutant deamidation activity using Cbz-Gln-Gly as substrate preincubated for 30 mins followed by substrate addition by GDH-coupled assay in presence of 5 mM Ca2+. The gist of the method: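 V224 TG2 (0.5 μM) deamidation by GDH-coupled assay at 5 mM Ca2+. Rates measured across substrate concentrations at several inhibitor levels. Mode and Ki derived by Michaelis-Menten and Lineweaver-Burk analysis.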

Test [7] deals with Protein-glutamine gamma-glutamyltransferase (Homo sapiens), P21980 [UNDEFINED MUTATION]. In words: Activation of recombinant human TG2 V224 mutant deamidation activity using Cbz-Gln-Gly as substrate preincubated for 30 mins followed by substrate addition by GDH-coupled assay in presence of 0.5 to 0.7 mM Ca2+.
Test [8] has the same test system. As to the kind of experiment: Activation of recombinant human TG2 V224 mutant deamidation activity using Cbz-Gln-Gly as substrate at 15 uM preincubated for 30 mins followed by substrate addition by GDH-coupled assay in presence of 0.6 mM Ca2+.
The test system is the same in test [9]. As to the kind of experiment: Activation of recombinant human TG2 V224 mutant transamidating activity assessed as 5-BP incorporation into immobilized N-N-dimethylcasein at 15 uM preincubated for 30 mins followed by 5-BP addition measured after 1 hr by streptavidin-based microtiter plate assay in presence of 0.6 mM Ca2+/100 uM GMP-PNP. The gist of the method: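 Transamidation microtiter assay: 5-BP incorporated into immobilized N,N-dimethylcasein by V224 TG2 at 0.6 mM Ca2+ plus 100 μM GMP-PNP, with incorporated biotin quantified with streptavidin.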

Test [10] has the same test system. As to the kind of experiment: Effect on open state of recombinant human TG2 V224 mutant at 100 uM after 1 hr by native PAGE analysis.
For test [11] the test system is unchanged. In words: Effect on closed state of recombinant human TG2 V224 mutant at 100 uM after 1 hr by native PAGE analysis.
In test [12] the test system is T3, Protein-glutamine gamma-glutamyltransferase (Homo sapiens), P21980 [R580A].
T3 sequence (whole entry): T2 sequence (whole entry) with R580A
As to the kind of experiment: Inhibition of recombinant human TG2 R580A mutant deamidation activity using Cbz-Gln-Gly as substrate at 10 uM preincubated for 30 mins followed by substrate addition by GDH-coupled assay in presence of 3 mM Ca2+. The method in brief: (§2)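 GDH-coupled deamidation assay comparing wild-type and R580A TG2 at 0.5 μM enzyme and 3 mM Ca2+, with and without GMP-PNP.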

The test system is the same in test [13]. In words: Activation of recombinant human TG2 R580A mutant deamidation activity using Cbz-Gln-Gly as substrate at 10 uM preincubated for 30 mins followed by substrate addition by GDH-coupled assay in presence of 3 mM Ca2+/500 uM GMP-PNP. The method in brief:
as §2

In test [14] the target is T2, Protein-glutamine gamma-glutamyltransferase (Homo sapiens). As to the kind of experiment: Inhibition of wild type human TG2 at 15 uM in presence of 5 mM Ca2+. The method in brief:
(§3)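 GDH-coupled deamidation with wild-type or truncated (1-466) TG2 at 0.5 μM enzyme and 5 mM Ca2+. Activity normalized to each protein's own maximum.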

The target is the same in test [15]. As to the kind of experiment: Inhibition of human TG2 truncated (1 to 466 amino acid residues) mutant at 15 uM in presence of 5 mM Ca2+. The gist of the method:
as §3

For test [16] the target is unchanged. As to the kind of experiment: Inhibition of wild type human TG2 deamidation activity using Cbz-Gln-Gly as substrate preincubated for 30 mins followed by substrate addition by GDH-coupled assay in presence of 5 mM Ca2+. The method in brief: as §3
Test [17] has as its system Protein-glutamine gamma-glutamyltransferase (Homo sapiens), P21980 [UNDEFINED MUTATION]. In words: Inhibition of human TG2 E396Q/N398S/D400N mutant deamidation activity using Cbz-Gln-Gly as substrate preincubated for 30 mins followed by substrate addition by GDH-coupled assay in presence of 5 mM Ca2+.
The test system is the same in test [18]. In words: Inhibition of human TG2 E447Q/E451Q/E452Q/E454Q mutant deamidation activity using Cbz-Gln-Gly as substrate preincubated for 30 mins followed by substrate addition by GDH-coupled assay in presence of 5 mM Ca2+.
Test [19] shares this test system. As to the kind of experiment: Activation of recombinant human TG2 V224 mutant deamidation activity using Cbz-Gln-Gly as substrate at 25 uM preincubated for 30 mins followed by substrate addition by GDH-coupled assay in presence of 0.6 mM Ca2+.

Residue numbers refer to the chain shown, from its start. Activity calls are given as the source filed them. No cut-off for these calls is given here.

Consider `Nc1nc2c(ncn2[C@@H]2O[C@H](COP(=O)(O)OP(=O)(O)NP(=O)(O)O)[C@@H](O)[C@H]2O)c(=O)[nH]1` [PHOSPHOAMINOPHOSPHONIC ACID GUANYLATE ESTER], for which, in [1], the Ki was 27 µM. The result in test [2] and in [3] was inactive.
On to `COc1ccccc1C(=O)/C=C1/C(=O)Nc2cccc(Cl)c21`, for which the result in test [4], in test [7], in test [8], in [9] and in test [13] was Active. Also, the result in [5], in test [10] and in test [11] was inactive. Further, in test [6], the Ki is 3.3 µM. Further, the inhibition result in [12], in [14], in test [15], in test [16] and in test [17] was “Active” throughout. For the same molecule, in test [18], the inhibition entry is “inactive”.
For the molecule `O=C(/C=C1/C(=O)N(c2ccccc2)c2cccc(Cl)c21)c1cccnc1`, in test [6], the Ki is 9.1 µM. Also, in [19], the result was Active.
Turning to `O=C1Nc2ccccc2/C1=C\C(=O)c1cccnc1`, the Ki in test [6] amounted to 86 µM.
On to `O=C1Nc2cccc(Cl)c2/C1=C\C(=O)c1ccc(Cl)cc1`, for which, in [4], the result was Active. In test [5], the outcome was inactive. For the same molecule, the inhibitory constant (Ki) in test [6] came out at 47 µM.
